Source: ChEMBL document CHEMBL1255261, “Lethal mutagenesis of picornaviruses with N-6-modified purine nucleoside analogues” (Antimicrob Agents Chemother, 2008)

Columns and labels:
[1] = Metabolic stability in human HeLaS3 cells assessed as JA28-triphosphate at 0.5 mM after 2 hrs by reverse-phase HPLC; assay type: ADME, cell-based; details: hela s3, 2 h, 500 µM
Summary of the method: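 Suspension-adapted HeLa S3 cells at 5 × 10^6 cells/ml in S-MEM with 2% dialyzed FBS were pretreated with actinomycin D (2.5 μg/ml, 15 min, 37°C). Nucleoside was then added to 0.5 mM final with 1% DMSO, 2 h at 37°C. Cells were extracted with ice-cold 0.6 M TCA, then trioctylamine/trichlorotrifluoroethane. Aqueous layer was run on C18 reversed-phase HPLC (CH3CN gradient in KH2PO4, pH 6.0). Triphosphate was identified by retention time and UV spectrum against synthesized standard.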

Coxsackievirus [2] = experiment: Antiviral activity against Coxsackievirus infected in compound pre-treated HeLaS3 cells assessed as reduction in viral titer at 0.5 mM after 6 hrs relative to control; assay type: functional, HeLa S3; set-up: scale not given: the % may be the effect or the level left
Summary of the method: (§1)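 HeLa S3 cells pretreated with nucleoside (0.5 or 2 mM) for 1 h, then infected with CVB3 at MOI 5. Fresh medium containing the analogue was added and infection ran 6 h at 37°C. Cell-associated virus was collected by freeze-thaw and titrated on HeLa S3 monolayers. Result is percent reduction in titer versus untreated infection.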

Enterovirus C [3] = experiment: Antiviral activity against Poliovirus infected in compound pre-treated HeLaS3 cells assessed as reduction in viral titer at 0.5 mM after 6 hrs relative to control; assay type: functional, HeLa S3; set-up: scale not given: the % may be the effect or the level left
Summary of the method: (§2)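 HeLa S3 cells (DMEM/F-12, 2% dialyzed FBS, 37°C, 5% CO2) pretreated 1 h with nucleoside (0.5 or 2 mM), then infected with PV at MOI 5. Fresh medium with analogue added, infection run 6 h at 37°C. Cell-associated virus collected by freeze-thaw and titred on HeLa S3 monolayers. Result given as percent titer reduction versus untreated control.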

[4] = Cytotoxicity against human HeLaS3 cells assessed cell viability at 0.05 after 24 hrs by Alamar blue assay; assay type: cell-based, HeLa S3; details: read-out: Activity
Summary of the method: (§3)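 HeLa S3 cells were seeded at 2 × 10^3 per well in DMEM/F-12 with 2% FBS and allowed to adhere 1 h at 37°C. Nucleoside in medium (0.05–2 mM) was added with continuous exposure at 37°C. Resazurin (Alamar blue) was added 6 h before the 24 h read. Percent reduction was taken from A570 corrected by A590 and normalized to vehicle (DMSO) cells set at 100%. Triplicate wells, mean ± SD.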

[5] = Cytotoxicity against human HeLaS3 cells assessed cell viability at 2 mM after 24 hrs by Alamar blue assay; assay type: cell-based, HeLa S3; details: read-out: Activity; summary of the method: as §3
Coxsackievirus [6] = experiment: Antiviral activity against Coxsackievirus infected in compound pre-treated HeLaS3 cells assessed as reduction in viral titer at 2 mM after 6 hrs relative to control; assay type: functional, HeLa S3; set-up: scale not given: the % may be the effect or the level left; summary of the method: as §1
Enterovirus C [7] = experiment: Antiviral activity against Poliovirus infected in compound pre-treated HeLaS3 cells assessed as reduction in viral titer at 2 mM after 6 hrs relative to control; assay type: functional, HeLa S3; set-up: scale not given: the % may be the effect or the level left; summary of the method: as §2

SMILES | Stability [1] | Activity (Coxsackievirus [2]) | Activity (Enterovirus C [3]) | viability at 24 h [4] | viability at 24 h, 2000 µM [5] | Activity (Coxsackievirus [6]) | Activity (Enterovirus C [7])
OC[C@H]1O[C@@H](n2cnc3c(NO)ncnc32)[C@H](O)[C@@H]1O | Stable | 97% | 98% | 61% | – | – | –
Nc1nc2c(ncn2[C@@H]2O[C@H](CO)[C@@H](O)[C@H]2O)/c(=N\O)[nH]1 | – | – | – | – | 37% | 99.99% | 99.97%
NNc1ncnc2c1ncn2[C@@H]1O[C@H](CO)[C@@H](O)[C@H]1O | – | 99.9% | 99.7% | 56% | – | – | –
CO/N=c1/[nH]cnc2c1ncn2[C@@H]1O[C@H](CO)[C@@H](O)[C@H]1O | – | – | – | – | – | 22% | 81%
CO/N=c1/[nH]c(N)nc2c1ncn2[C@@H]1O[C@H](CO)[C@@H](O)[C@H]1O | – | – | – | – | – | 0% | 45%
CN(N)c1ncnc2c1ncn2[C@@H]1O[C@H](CO)[C@@H](O)[C@H]1O | – | – | – | – | – | 0% | 35%
NNc1nc(N)nc2c1ncn2[C@@H]1O[C@H](CO)[C@@H](O)[C@H]1O | – | – | – | – | 57% | 95% | 97%
CN(N)c1nc(N)nc2c1ncn2[C@@H]1O[C@H](CO)[C@@H](O)[C@H]1O | – | – | – | – | – | 11% | 88%
